Measured values from PMC7993274 (Clinical and Translational Science, 2020).

Legend:
[1] = Plasma PK, single ascending dose; assay type: in vivo, human; conditions: for t1/2: arithmetic mean (SD); for AUCinf (dn) / Cmax (dn): dose normalized; for AUCinf (dn) / Cmax (dn) / AUCinf / Cmax: geometric mean (CV %); for Tmax: median (range)
How it was run: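 Healthy volunteers were randomized 3:1 to test compound or placebo, given as a single oral dose of 3–1,600 mg (tablets; suspension for 3 mg) after an overnight fast of ≥8 h. Plasma was sampled predose and at 0.5–72 h. Assay LLOQ was 1 ng/mL. Parameters came from noncompartmental analysis, were dose-normalized to 1 mg, and were reported as geometric mean (CV), with Tmax excepted.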

[2] = Clinical laboratory parameters, vital signs, ECG and overall safety; assay type: in vivo, human
How it was run: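 Double-blind, placebo-controlled study in healthy men and nonchildbearing women aged 18–55 y. The SAD period gave one fasted oral dose; the MAD period gave fed dosing q.d. for 10 days, plus a separate b.i.d. cohort. TEAEs, serious AEs and discontinuation AEs were monitored ≥28 days after the last dose. Vital signs, physical exam, 12-lead ECG, hematology, clinical chemistry and urinalysis were also recorded. Data summarized descriptively.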

Impact of food on PK = assay type: in vivo, human; design: Cmax adjusted geometric mean (90% CI) for fed vs. fasted / AUC24 adjusted geometric mean for fed vs. fasted (90% CI): unit not given beside the values; conditions: for increase in AUC24 with a meal / increase in Cmax with a meal: fed vs fasted
CYP3A4 = assay: 6‐beta‐hydroxycortisol/cortisol ratio; assay type: in vivo, human; conditions: participants receiving PF‐06826647
[3] = background statement, no reference given; cited from earlier work
[4] = pH 6.5; background statement, no reference given; cited from earlier work
[5] = rats, preclinical studies; cited from earlier work
MATE1 = conditions: cited from earlier work
MRP1 = conditions: cited from earlier work
MRP2 = conditions: cited from earlier work
MRP3 = conditions: cited from earlier work
[6] = tested on: sodium/Na+ taurocholate co‐transporting polypeptide; conditions: cited from earlier work
OATP1B1 = conditions: cited from earlier work
OATP1B3 = conditions: cited from earlier work
[7] = SAD 1,600 mg single dose fasted

Cn1cc(-c2cn3nccc3c(-c3cnn([C@]4(CC#N)C[C@@H](C#N)C4)c3)n2)cn1 [PF‐06826647]
t1/2 ([1]; SAD 3 mg single dose fasted): 3.6 (1.3) hour | AUCinf (dn) ([1]; SAD 3 mg single dose fasted): 15.9 (59) ng.hour/mL/mg | Cmax (dn) ([1]; SAD 3 mg single dose fasted): 2.6 (38) ng/mL/mg | AUCinf ([1]; SAD 3 mg single dose fasted): 47.6 (59) ng.hour/mL | Cmax ([1]; SAD 3 mg single dose fasted): 7.8 (38) ng/mL | Tmax ([1]; SAD 3 mg single dose fasted): 2.0 (1.0–2.0) hour | t1/2 ([1]; SAD 10 mg single dose fasted): 6.0 (1.9) hour | AUCinf (dn) ([1]; SAD 10 mg single dose fasted): 36.9 (67) ng.hour/mL/mg | Cmax (dn) ([1]; SAD 10 mg single dose fasted): 4.7 (35) ng/mL/mg | AUCinf ([1]; SAD 10 mg single dose fasted): 369.3 (67) ng.hour/mL | Cmax ([1]; SAD 10 mg single dose fasted): 47.1 (35) ng/mL | Tmax ([1]; SAD 10 mg single dose fasted): 2.0 (1.0–4.0) hour | t1/2 ([1]; SAD 30 mg single dose fasted): 19.7 (9.5) hour | AUCinf (dn) ([1]; SAD 30 mg single dose fasted): 28.3 (41) ng.hour/mL/mg | Cmax (dn) ([1]; SAD 30 mg single dose fasted): 2.6 (34) ng/mL/mg | AUCinf ([1]; SAD 30 mg single dose fasted): 848.4 (40) ng.hour/mL | Cmax ([1]; SAD 30 mg single dose fasted): 77.9 (34) ng/mL | Tmax ([1]; SAD 30 mg single dose fasted): 2.0 (1.0–4.0) hour | t1/2 ([1]; SAD 100 mg single dose fasted): 38.8 (36.0) hour | AUCinf (dn) ([1]; SAD 100 mg single dose fasted): 15.8 (42) ng.hour/mL/mg | Cmax (dn) ([1]; SAD 100 mg single dose fasted): 1.7 (55) ng/mL/mg | AUCinf ([1]; SAD 100 mg single dose fasted): 1,582.0 (42) ng.hour/mL | Cmax ([1]; SAD 100 mg single dose fasted): 166.8 (55) ng/mL | Tmax ([1]; SAD 100 mg single dose fasted): 2.0 (2.0–6.0) hour | t1/2 ([1]; SAD 400 mg single dose fasted): 16.3 (9.3) hour | AUCinf (dn) ([1]; SAD 400 mg single dose fasted): 7.6 (65) ng.hour/mL/mg | Cmax (dn) ([1]; SAD 400 mg single dose fasted): 1.0 (62) ng/mL/mg | AUCinf ([1]; SAD 400 mg single dose fasted): 3,056.0 (65) ng.hour/mL | Cmax ([1]; SAD 400 mg single dose fasted): 404.8 (62) ng/mL | Tmax ([1]; SAD 400 mg single dose fasted): 2.0 (0.5–4.0) hour | t1/2 [1, 7]: 22.2 (24.6) hour | AUCinf (dn) [1, 7]: 7.4 (25) ng.hour/mL/mg | Cmax (dn) [1, 7]: 0.8 (25) ng/mL/mg | AUCinf [1, 7]: 11,790.0 (25) ng.hour/mL | Cmax [1, 7]: 1,218.0 (25) ng/mL | Tmax [1, 7]: 2.0 (0.5–4.0) hour | dose proportionality of AUCinf and Cmax ([1]; SAD doses of 3–10 mg): greater than dose‐proportional | dose proportionality of AUCinf and Cmax ([1]; SAD doses of 10–400 mg): less than dose‐proportional | dose proportionality of AUCinf and Cmax ([1]; SAD doses of 400–1,600 mg): dose‐proportional | median Tmax ([1]; fasted state, SAD, overall): 2 h | increase in median platelet count from baseline ([2]; SAD 1,600 mg (placebo: 6% decrease)): 28% | changes in lipid parameters (LDL, HDL, total cholesterol) ([2]; SAD and MAD treatment groups): small, and similar to those observed in the placebo group | intensity of TEAEs ([2]; all TEAEs): mild in intensity | lymphocyte counts ([2]; assessment period): No clinically meaningful changes | neutrophil counts ([2]; assessment period): No clinically meaningful changes | events of acne or aphthous ulcers ([2]; either treatment period): No events of acne or aphthous ulcers were reported | serum cystatin C, serum creatinine‐based and cystatin C‐based eGFR ([2]; human, in vivo): No clinically meaningful changes | vital signs, ECG parameters, physical examination ([2]; human, in vivo): No clinically significant findings | platelet counts ([2]; participants receiving PF‐06826647): remained within the normal range | tolerability ([2]; single ≤ 1,600 mg, multiple ≤ 1,200 mg q.d., 200 mg b.i.d., 10‐day dosing): well‐tolerated | serum creatinine increase from baseline ([2]; some participants, isolated timepoints): up to 0.3 mg/dL | participants with gastrointestinal AEs ([2]; whole study, three participants): 4% | AUC24 adjusted geometric mean for fed vs. fasted (90% CI) (Impact of food on PK; 30 mg): 122.0 (78.7–189.2) | Cmax adjusted geometric mean (90% CI) for fed vs. fasted (Impact of food on PK; 30 mg): 107.2 (74.2–154.8) | increase in AUC24 with a meal (Impact of food on PK; 30 mg): 22% | increase in Cmax with a meal (Impact of food on PK; 30 mg): 7% | AUC24 adjusted geometric mean for fed vs. fasted (90% CI) (Impact of food on PK; 100 mg): 155.7 (99.1–244.6) | Cmax adjusted geometric mean (90% CI) for fed vs. fasted (Impact of food on PK; 100 mg): 160.2 (109.7–234.0) | increase in AUC24 with a meal (Impact of food on PK; 100 mg): 56% | increase in Cmax with a meal (Impact of food on PK; 100 mg): 60% | AUC24 adjusted geometric mean for fed vs. fasted (90% CI) (Impact of food on PK; 400 mg): 175.6 (113.3–272.3) | Cmax adjusted geometric mean (90% CI) for fed vs. fasted (Impact of food on PK; 400 mg): 144.8 (100.2–209.1) | increase in AUC24 with a meal (Impact of food on PK; 400 mg): 76% | increase in Cmax with a meal (Impact of food on PK; 400 mg): 45% | median Tmax with food (Impact of food on PK; fed, day 1 MAD, doses of 30–400 mg): 3.0 to 4.0 h | 6‐beta‐hydroxycortisol/cortisol ratio (CYP3A4): no clinically meaningful alteration | pKa [3]: < 1.7 | solubility [4]: ~ 0.3 μg/mL | drug clearance via renal and biliary excretion [5]: limited drug clearance via renal and biliary excretion | inhibition of transporter protein MATE1 (MATE1): minimal inhibition | inhibition of transporter protein MRP1 (MRP1): minimal inhibition | inhibition of transporter protein MRP2 (MRP2): minimal inhibition | inhibition of transporter protein MRP3 (MRP3): minimal inhibition | inhibition of sodium/Na+ taurocholate co‐transporting polypeptide [6]: minimal inhibition | inhibition of transporter protein OATP1B1 (OATP1B1): minimal inhibition | inhibition of transporter protein OATP1B3 (OATP1B3): minimal inhibition
